Measurements taken from ChEMBL document CHEMBL1123844, “Synthesis of new antiinflammatory steroidal 20-carboxamides: (20R)- and (20S)-21-(N-substituted amino)-11 beta,17,20-trihydroxy-3,21-dioxo-1,4- pregnadiene” (J Med Chem, 1987).

Key:
Rattus norvegicus [1] = test: Tested for topical antiinflammatory activity in the croton oil ear edema assay; format: functional; design: concentration or dose not given beside the values
Method in brief: (§1)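 Male Sprague–Dawley rats (100–200 g), acclimated 1 week. Baseline ear thickness was measured. Steroid at 0.75 mg/ear went to both ears, then 30 min later 50 μL 5% croton oil in acetone. Thickness was remeasured at 5 h. Mean change ± SEM, n=5; % inhibition vs vehicle controls, Student's t test.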

Rattus norvegicus [2] = organism: Rattus norvegicus; test: Compound was evaluated for antiinflammatory activity in granuloma bioassay and measured as plasma corticosterone weight; format: functional, organism-based
Method in brief: (§2)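 Male Sprague–Dawley rats (100–200 g), acclimated 1 week under controlled lighting. Each rat got one cotton pellet (35 ± 1 mg) loaded with 2 mg steroid in acetone and one vehicle pellet; controls got two vehicle pellets. Rats were killed 7 days later. Readouts: thymus and adrenal weights, initial/final body weight, plasma corticosterone by 3H radioimmunoassay of cardiac blood. Mean ± SEM, n=6, Student's t test.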

Rattus norvegicus [3] = organism: Rattus norvegicus; test: Evaluated for antiinflammatory activity in granuloma bioassay and expressed as relative thymus weight; format: functional; method in brief: as §2
Rattus norvegicus [4] = organism: Rattus norvegicus; test: Tested for inhibition of formation of granulation tissue around the cotton pellet untreated with steroid; format: functional; design: concentration or dose not given beside the values
Method in brief: (§3)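 Male Sprague–Dawley rats (100–200 g). Before implantation, the right cotton pellet (35 ± 1 mg) received 2 mg steroid in acetone and the left pellet vehicle only; controls had two vehicle pellets. After 7 days, pellets with granulation tissue were dried at 60 °C for 48 h and weighed. Net dry weight, mean ± SEM, n=6; % inhibition vs vehicle group.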

[5] = Octanol- water partition coefficient was determined.
Rattus norvegicus [6] = organism: Rattus norvegicus; test: Tested for inhibition of formation of granulation tissue around the cotton pellet treated with steroid; format: functional; design: concentration or dose not given beside the values; method in brief: as §3
Rattus norvegicus [7] = organism: Rattus norvegicus; test: Evaluated for antiinflammatory activity in granuloma bioassay and expressed as relative adrenal weight; format: functional; method in brief: as §2
Rattus norvegicus [8] = organism: Rattus norvegicus; test: Tested for inhibition of formation of granulation tissue around the cotton pellet untreated with steroid and expressed as net dry weight; format: functional; method in brief: as §3
Rattus norvegicus [9] = organism: Rattus norvegicus; test: Compound was evaluated for antiinflammatory activity in granuloma bioassay and measured as body weight gain; format: functional; method in brief: as §2
Rattus norvegicus [10] = organism: Rattus norvegicus; test: Tested for inhibition of formation of granulation tissue around the cotton pellet treated with steroid and expressed as net dry weight; format: functional; method in brief: as §3
Rattus norvegicus [11] = test: Tested for topical antiinflammatory activity in the croton oil ear edema assay and was expressed as mean change in ear thickness of rats; format: functional; method in brief: as §1

SMILES | Inhibition (Rattus norvegicus [1]) | Plasma corticosterone (Rattus norvegicus [2]) | Relative thymus weight (Rattus norvegicus [3]) | Inhibition (Rattus norvegicus [4]) | Partition coefficient [5] | Inhibition (Rattus norvegicus [6]) | Relative adrenal weight (Rattus norvegicus [7]) | Net dry weight (Rattus norvegicus [8]) | Body weight gain (Rattus norvegicus [9]) | Net dry weight (Rattus norvegicus [10]) | Mean change (Rattus norvegicus [11])
CCCNC(=O)[C@H](O)[C@@]1(O)CC[C@H]2[C@@H]3CCC4=CC(=O)C=C[C@]4(C)[C@H]3[C@@H](O)C[C@@]21C | 31.9% | 236 ng/mL | 88.5 mg 100g-1 | 41.2% | 26.7 | 69.3% | 13.1 mg 100g-1 | 46.6 mg | 30.2 g | 23.9 mg | 0.311 mm
C[C@]12C=CC(=O)C=C1CC[C@@H]1[C@@H]2[C@@H](O)C[C@@]2(C)[C@H]1CC[C@]2(O)C(=O)CO [PREDNISOLONE] | 68.6% | 130 ng/mL | 110.2 mg 100g-1 | 26.6% | 30 | 60.6% | 12.1 mg 100g-1 | 58.2 mg | 55 g | 30.7 mg | 0.145 mm
CNC(=O)[C@@H](O)[C@@]1(O)CC[C@H]2[C@@H]3CCC4=CC(=O)C=C[C@]4(C)[C@H]3[C@@H](O)C[C@@]21C | 24.5% | 291 ng/mL | 247 mg 100g-1 | -4.5% | 8.6 | 21.1% | 16.7 mg 100g-1 | 82.8 mg | 55 g | 61.6 mg | 0.349 mm
CNC(=O)[C@H](O)[C@@]1(O)CC[C@H]2[C@@H]3CCC4=CC(=O)C=C[C@]4(C)[C@H]3[C@@H](O)C[C@@]21C | 33.5% | 321 ng/mL | 116.4 mg 100g-1 | 48.6% | 10 | 75.5% | 14 mg 100g-1 | 40.8 mg | 46 g | 18.9 mg | 0.307 mm
C[C@]12C=CC(=O)C=C1CC[C@@H]1[C@@H]2[C@@H](O)C[C@@]2(C)[C@H]1CC[C@]2(O)[C@@H](O)C(=O)NCc1ccccc1 | 42.6% | 101 ng/mL | 167.1 mg 100g-1 | 38.9% | 32.5 | 69.3% | 12.4 mg 100g-1 | 48.4 mg | 42 g | 24 mg | 0.265 mm
CCNC(=O)[C@H](O)[C@@]1(O)CC[C@H]2[C@@H]3CCC4=CC(=O)C=C[C@]4(C)[C@H]3[C@@H](O)C[C@@]21C | 34.6% | 280 ng/mL | – | 26.7% | – | 53.3% | – | 58.1 mg | 45.7 g | 36.4 mg | 0.302 mm
CCNC(=O)[C@@H](O)[C@@]1(O)CC[C@H]2[C@@H]3CCC4=CC(=O)C=C[C@]4(C)[C@H]3[C@@H](O)C[C@@]21C | 33.8% | 288 ng/mL | – | -4.9% | – | 23.1% | – | 83.1 mg | 54.7 g | 59.9 mg | 0.305 mm
C[C@]12C=CC(=O)C=C1CC[C@@H]1[C@@H]2[C@@H](O)C[C@@]2(C)[C@H]1CC[C@]2(O)[C@H](O)C(=O)NCc1ccccc1 | 21.9% | 298 ng/mL | 264.2 mg 100g-1 | 5.2% | 30 | 20.9% | 11.8 mg 100g-1 | 75.2 mg | 55.7 g | 61.6 mg | 0.361 mm
CCCNC(=O)[C@@H](O)[C@@]1(O)CC[C@H]2[C@@H]3CCC4=CC(=O)C=C[C@]4(C)[C@H]3[C@@H](O)C[C@@]21C | 23.6% | 164 ng/mL | 161.7 mg 100g-1 | 39.1% | 16.3 | 57.1% | 14 mg 100g-1 | 48.3 mg | 56.7 g | 33.4 mg | 0.353 mm
